Experimental data as given in ChEMBL document CHEMBL1142934, “Molecular modeling of the human P2Y2 receptor and design of a selective agonist, 2'-amino-2'-deoxy-2-thiouridine 5'-triphosphate” (J Med Chem, 2007).

What was measured:
Assay type in all cases: functional, cell-based
P2Y purinoceptor 2 = P2Y purinoceptor 2 (Homo sapiens, UniProt P41231); experiment: Agonist activity at human recombinant P2Y2 receptor expressed in 1321N1 cells assessed as stimulation of phospholipase C
Procedure, shortened: (§1)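 Human P2Y2, P2Y4 or P2Y6 receptors stably expressed in 1321N1 astrocytoma cells. PLC activation was measured across a concentration range of each nucleotide. Tritiated inositol phosphates formed from a radiolabeled myo-inositol precursor were quantified by a standard ion exchange method. Values are mean ± standard error, N = 3.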

P2Y purinoceptor 6 [1] = biological target: T1, P2Y purinoceptor 6 (Homo sapiens, UniProt Q15077); experiment: Agonist activity at human recombinant P2Y6 receptor expressed in 1321N1 cells assessed as stimulation of phospholipase C
Procedure, shortened: as §1, with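 “method. EC50 was the concentration giving 50% of the maximal effect, fitted with a four-parameter logistic equation.” for “method.”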

P2Y purinoceptor 4 [2] = biological target: T2, P2Y purinoceptor 4 (Homo sapiens, UniProt P51582); experiment: Agonist activity at human recombinant P2Y4 receptor expressed in 1321N1 cells assessed as stimulation of phospholipase C
Procedure, shortened: as §1, with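 “method. EC50 was the concentration giving 50% of the maximal effect, fitted with a four-parameter logistic equation.” for “method.”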

P2Y purinoceptor 6 [3] = biological target: T1, P2Y purinoceptor 6; experiment: Agonist activity at human recombinant P2Y6 receptor expressed in 1321N1 cells assessed as intracellular calcium mobilization
P2Y purinoceptor 4 [4] = biological target: T2, P2Y purinoceptor 4; experiment: Antagonistic activity at human recombinant P2Y4 receptor expressed in 1321N1 cells; details: filed as antagonist

Sequence of P2Y purinoceptor 2 (P41231 whole entry): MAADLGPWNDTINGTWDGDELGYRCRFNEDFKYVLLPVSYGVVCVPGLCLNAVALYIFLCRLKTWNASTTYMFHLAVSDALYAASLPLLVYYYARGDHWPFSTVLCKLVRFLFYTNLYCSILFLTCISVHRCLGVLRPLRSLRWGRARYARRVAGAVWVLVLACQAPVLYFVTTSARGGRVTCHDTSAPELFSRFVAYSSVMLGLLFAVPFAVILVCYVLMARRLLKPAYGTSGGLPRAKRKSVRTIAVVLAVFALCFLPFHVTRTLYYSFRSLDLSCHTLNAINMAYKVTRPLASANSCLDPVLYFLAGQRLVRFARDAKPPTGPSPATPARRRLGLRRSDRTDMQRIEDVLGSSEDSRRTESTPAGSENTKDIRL
T1 sequence (Q15077 whole entry): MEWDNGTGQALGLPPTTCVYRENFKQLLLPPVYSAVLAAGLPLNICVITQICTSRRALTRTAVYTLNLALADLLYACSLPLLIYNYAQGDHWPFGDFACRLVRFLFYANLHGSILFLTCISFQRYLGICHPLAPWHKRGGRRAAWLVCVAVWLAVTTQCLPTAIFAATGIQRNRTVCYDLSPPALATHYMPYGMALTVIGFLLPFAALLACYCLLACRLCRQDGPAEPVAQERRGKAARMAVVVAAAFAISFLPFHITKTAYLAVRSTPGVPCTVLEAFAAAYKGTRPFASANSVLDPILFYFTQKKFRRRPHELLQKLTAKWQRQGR
T2 sequence (P51582 whole entry): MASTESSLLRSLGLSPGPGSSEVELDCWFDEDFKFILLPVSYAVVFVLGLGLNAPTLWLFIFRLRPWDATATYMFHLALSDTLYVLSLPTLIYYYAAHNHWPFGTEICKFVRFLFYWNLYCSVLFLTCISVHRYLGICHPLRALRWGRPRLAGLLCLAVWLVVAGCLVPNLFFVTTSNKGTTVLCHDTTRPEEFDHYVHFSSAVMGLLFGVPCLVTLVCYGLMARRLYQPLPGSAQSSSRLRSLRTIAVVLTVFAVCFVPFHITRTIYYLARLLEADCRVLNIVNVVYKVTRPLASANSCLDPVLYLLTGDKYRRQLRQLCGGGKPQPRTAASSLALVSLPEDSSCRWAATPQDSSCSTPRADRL

Compound	EC50 (P2Y purinoceptor 2)	EC50 (P2Y purinoceptor 6 [1])	EC50 (P2Y purinoceptor 4 [2])	further results
CC(=O)N[C@@H]1[C@H](O)[C@@H](COP(=O)(O)OP(=O)(O)OP(=O)(O)O)O[C@H]1n1ccc(=O)[nH]c1=S	6.5 µM (agonist)			
[N-]=[N+]=Nc1cn([C@@H]2O[C@H](COP(=O)(O)OP(=O)(O)OP(=O)(O)O)[C@@H](O)[C@H]2O)c(=O)[nH]c1=O	1.8 µM (agonist)	0.467 µM (agonist)		
N[C@@H]1[C@H](O)[C@@H](COP(=O)(O)OP(=O)(O)OP(=O)(O)O)O[C@H]1n1ccc(=O)[nH]c1=S	0.008 µM (agonist)	> 10 µM	2.4 µM (agonist)	
O=c1[nH]c(=O)n([C@@H]2O[C@H](COP(=O)(O)OP(=O)(O)OP(=O)(O)O)[C@@H](O)[C@H]2O)cc1I	0.83 µM (agonist)			
O=c1ccn([C@@H]2O[C@H](COP(=O)(O)OP(=O)(O)OP(=O)(O)OP(=O)(O)OC[C@H]3O[C@@H](n4ccc(=O)[nH]c4=O)[C@H](O)[C@@H]3O)[C@@H](O)[C@H]2O)c(=O)[nH]1 [DIQUAFOSOL]				EC50 (P2Y purinoceptor 6 [3]): 20 µM (agonist)
O=C(N[C@@H]1[C@H](O)[C@@H](COP(=O)(O)OP(=O)(O)OP(=O)(O)O)O[C@H]1n1ccc(=O)[nH]c1=S)C(F)(F)F	0.47 µM (agonist)		8.3 µM (agonist)	
CO[C@@H]1[C@H](O)[C@@H](COP(=O)(O)OP(=O)(O)OP(=O)(O)O)O[C@H]1n1ccc(=O)[nH]c1=O	14.3 µM (agonist)			
O=c1[nH]c(=O)n([C@@H]2O[C@H](COP(=O)(O)OP(=O)(O)OP(=O)(O)O)[C@@H](O)[C@H]2O)cc1Br	0.75 µM (agonist)			
Nc1ccn([C@H]2C[C@H](O)[C@@H](COP(=O)(O)OP(=O)(O)OP(=O)(O)OP(=O)(O)OC[C@H]3O[C@@H](n4ccc(=O)[nH]c4=O)[C@H](O)[C@@H]3O)O2)c(=O)n1 [DENUFOSOL]	0.27 µM (agonist)			
O=c1ccn([C@@H]2O[C@H](COP(=O)(O)OP(=O)(O)OP(=O)(O)OP(=O)(O)OC[C@H]3OC(O)[C@H](O)[C@@H]3O)[C@@H](O)[C@H]2O)c(=O)[nH]1 (some centres not stated)	1.88 µM (agonist)			
O=c1ccn([C@H]2C[C@H](O)[C@@H](COP(=O)(O)OP(=O)(O)OP(=O)(O)O)O2)c(=O)[nH]1	1.08 µM (agonist)			
Nc1cn([C@@H]2O[C@H](COP(=O)(O)OP(=O)(O)OP(=O)(O)O)[C@@H](O)[C@H]2O)c(=O)[nH]c1=O	5.6 µM (agonist)	0.333 µM (agonist)		
Nc1ncnc2c1ncn2[C@@H]1O[C@H](COP(=O)(O)OP(=O)(O)OP(=O)(O)O)[C@@H](O)[C@H]1O				Activity (P2Y purinoceptor 4 [4]): Antagonist; Kb (P2Y purinoceptor 4 [4]): 0.708 µM
O=c1ccn([C@@H]2O[C@H](COP(=O)(O)OP(=O)(O)OP(=O)(O)O)[C@@H](O)[C@H]2O)c(=S)[nH]1	0.035 µM (agonist)	1.5 µM (agonist)	0.35 µM (agonist)	
O=c1ccn([C@@H]2O[C@H](COP(=O)(O)OP(=O)(O)OP(=O)(O)S)[C@@H](O)[C@H]2O)c(=O)[nH]1 (some centres not stated)	0.24 µM (agonist)			
N[C@@H]1[C@H](O)[C@@H](COP(=O)(O)OP(=O)(O)OP(=O)(O)O)O[C@H]1n1ccc(=O)[nH]c1=O	0.062 µM (agonist)	> 100 µM	1.2 µM (agonist)	
Cc1cn([C@@H]2O[C@H](COP(=O)(O)OP(=O)(O)OP(=O)(O)O)[C@@H](O)[C@H]2O)c(=O)[nH]c1=O [THYMIDINE_TRIPHOSPHATE]	0.48 µM (agonist)	0.14 µM (agonist)	3.9 µM (agonist)	
O=c1ccn([C@@H]2O[C@H](COP(=O)(O)OP(=O)(O)OP(=O)(O)O)[C@@H](O)[C@H]2O)c(=O)[nH]1 [URIDINE TRIPHOSPHATE]	0.049 µM (agonist)		0.073 µM (agonist)	EC50 (P2Y purinoceptor 6 [3]): > 10 µM (agonist)
